Experimental findings from ChEMBL document CHEMBL1156430, “Identification of NVP-TAE684, a potent, selective, and efficacious inhibitor of NPM-ALK” (Proc Natl Acad Sci U S A, 2007) are described below.

Activity calls are given as the source filed them. No cut-off for these calls is given here.

The target of series [1] is Signal transducer and activator of transcription 3 (Mus musculus) (UniProt P42227). Kind of series: Inhibition of STAT3 phosphorylation in mouse Ba/F3 NPM-ALK cells. In kind it is cell-based. The essentials: (§1)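 Ba/F3 NPM-ALK, Karpas-299 or SU-DHL-1 cells treated for 4 h with DMSO or increasing concentrations. STAT3 and STAT5 phosphorylation read by Western blot of lysates.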
Sequence of Signal transducer and activator of transcription 3 (Mus musculus) (P42227 whole entry): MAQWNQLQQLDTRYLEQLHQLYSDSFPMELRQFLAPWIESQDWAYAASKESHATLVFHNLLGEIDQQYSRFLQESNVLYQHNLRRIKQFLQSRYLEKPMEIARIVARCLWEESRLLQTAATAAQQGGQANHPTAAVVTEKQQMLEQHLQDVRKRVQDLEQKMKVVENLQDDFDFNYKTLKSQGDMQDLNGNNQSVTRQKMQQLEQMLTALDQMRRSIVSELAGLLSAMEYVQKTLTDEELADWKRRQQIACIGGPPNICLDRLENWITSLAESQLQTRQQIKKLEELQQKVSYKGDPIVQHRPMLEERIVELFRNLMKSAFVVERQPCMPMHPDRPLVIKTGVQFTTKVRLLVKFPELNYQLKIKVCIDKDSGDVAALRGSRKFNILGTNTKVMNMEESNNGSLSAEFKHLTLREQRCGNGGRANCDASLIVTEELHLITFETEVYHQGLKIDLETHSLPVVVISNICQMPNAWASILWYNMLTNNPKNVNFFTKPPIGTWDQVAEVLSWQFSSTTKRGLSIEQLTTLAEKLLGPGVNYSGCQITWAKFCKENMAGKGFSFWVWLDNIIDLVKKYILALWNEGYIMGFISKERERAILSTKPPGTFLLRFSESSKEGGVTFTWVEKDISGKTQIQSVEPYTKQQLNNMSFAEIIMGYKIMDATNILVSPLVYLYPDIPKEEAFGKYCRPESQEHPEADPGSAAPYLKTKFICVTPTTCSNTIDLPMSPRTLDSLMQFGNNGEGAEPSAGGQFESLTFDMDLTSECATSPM

Series [2] relates to SU-DHL-1. The series is described as follows: Induction of apoptosis in human SUDHL1 cells at 50 nM after 48 hrs by annexin V assay. Format: functional. The essentials: (§2)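 Parental Ba/F3 (with IL-3), Ba/F3 NPM-ALK or SU-DHL-1 cells treated with 50 nM or DMSO for 48 h. Annexin V/7-AAD staining read by flow cytometry; percent Annexin V-positive cells counted.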
A short description of series [3]: Cmax in human Karpas299 cells xenografted SCID beige mouse at 20 mg/kg, po. In kind it is ADME, organism-based, KARPAS-299. The settings on record: in vivo. Also noted: dose 20 mg/kg, route oral. The essentials:
(§3)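 Mice given a single oral dose of 20 mg/kg as a solution in 10% 1-methyl-2-pyrrolidinone/90% PEG 300. Plasma levels measured to give Cmax, bioavailability and elimination half-life.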
On the technique in general: Xenograft models place foreign cells or tissue in a host animal.

In a further series the test system is Mus musculus. The series is described as follows: Toxicity in mouse Ba/F3 NPM-ALK cells xenografted in SCID beige mouse assessed as reduction in spleen weight at 10 mg/kg, po. In kind it is organism-based. Also noted: dose 10 mg/kg, route oral; scale not given: the % may be the effect or the level left. The settings on record: in vivo.
Series [4] concerns the target Nucleophosmin (Mus musculus) (UniProt Q61937). The series is described as follows: Inhibition of NPM-ALK in mouse Ba/F3 NPM-ALK cells at 50 nM. Format: cell-based. To be noted: TDE = time-dependent effect.
A further series relates to BaF3. Kind of series: Induction of apoptosis in mouse parental Ba/F3 cells at 50 nM after 48 hrs by annexin V assay. Format: functional, cell-based. The essentials:
as §2

Series [5] can be described thus: Antiproliferative activity against mouse Ba/F3 NPM-ALK cells assessed as luciferase expression after 2 to 3 days. Format: functional, cell-based. The essentials: (§4)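 Ba/F3 cells carrying luciferase, either parental (with IL-3) or transformed by NPM-ALK or TEL-kinase fusions, 25,000 per well with serial dilutions or DMSO for 2–3 days. Bright-Glo luminescence taken as proliferation/survival. IC50 from curve fit.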

Series [6] deals with KARPAS-299. The series is described as follows: Antilymphomal activity against human Karpas299 cells xenografted in SCID beige mouse assessed as reduction in NPM-ALK phosphorylation after 3.5 weeks of […] at 10 mg/kg for 3 days. In kind it is functional, organism-based. Further details: dose 10 mg/kg. The essentials:
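Female Fox Chase SCID_Beige mice given 1 × 10⁶ Karpas-299 cells by tail vein. Treatment began at 3.5 weeks, once palpable lymphomas had formed. Drug at 10 mg/kg or vehicle for 3 days, 3 mice per arm. Killed 4 h after the third dose. Excised lymph nodes immunoblotted for NPM-ALK and Stat3 phosphorylation.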

Series [7] deals with KARPAS-299. Kind of series: Cell cycle arrest in human Karpas299 cells by accumulation in G1 phase at 25 nM after 72 hrs. In kind it is functional. The essentials:
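Karpas-299 cells exposed to 25 nM or DMSO for 24, 48 and 72 h, then fixed, stained with propidium iodide and analyzed for cell cycle distribution by flow cytometry. Three separate experiments.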

The nature of series [8]: Bioavailability in human Karpas299 cells xenografted SCID beige mouse at 20 mg/kg. Format: ADME, organism-based, KARPAS-299. To be noted: in vivo. The essentials: as §3
In series [9] the test system is KARPAS-299. The series is described as follows: Induction of apoptosis in human Karpas299 cells at 50 nM after 48 hrs by annexin V assay. Format: functional. The settings on record: in the assay text read “72 hrs” for “48 hrs”. The essentials:
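Karpas-299 cells given 50 nM or DMSO, with flow cytometry every 24 h up to 72 h. Annexin V staining gave the percent of positive cells.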

Series [10] concerns the target T1, Signal transducer and activator of transcription 5A (Homo sapiens) (UniProt P42229).
T1 sequence (whole entry): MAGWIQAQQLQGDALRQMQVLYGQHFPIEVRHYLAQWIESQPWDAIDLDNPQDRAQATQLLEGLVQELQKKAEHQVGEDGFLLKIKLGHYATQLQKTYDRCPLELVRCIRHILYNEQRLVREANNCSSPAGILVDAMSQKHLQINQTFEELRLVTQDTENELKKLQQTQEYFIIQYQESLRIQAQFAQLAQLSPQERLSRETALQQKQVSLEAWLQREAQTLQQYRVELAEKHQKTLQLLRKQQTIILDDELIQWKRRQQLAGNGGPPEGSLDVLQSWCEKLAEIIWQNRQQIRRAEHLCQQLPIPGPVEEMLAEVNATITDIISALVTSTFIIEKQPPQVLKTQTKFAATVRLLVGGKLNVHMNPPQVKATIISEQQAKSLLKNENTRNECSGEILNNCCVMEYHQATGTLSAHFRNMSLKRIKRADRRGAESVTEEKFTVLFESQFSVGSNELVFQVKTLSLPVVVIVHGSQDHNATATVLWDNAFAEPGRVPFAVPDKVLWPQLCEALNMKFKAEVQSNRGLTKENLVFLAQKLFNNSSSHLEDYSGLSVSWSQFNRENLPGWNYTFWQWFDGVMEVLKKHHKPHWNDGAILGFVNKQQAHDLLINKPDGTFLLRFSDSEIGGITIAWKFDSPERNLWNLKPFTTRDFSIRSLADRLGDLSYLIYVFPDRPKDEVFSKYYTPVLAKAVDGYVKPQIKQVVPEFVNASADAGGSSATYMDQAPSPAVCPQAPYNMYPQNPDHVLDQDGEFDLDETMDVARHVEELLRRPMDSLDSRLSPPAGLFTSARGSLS
Kind of series: Inhibition of STAT5 phosphorylation in human SUDHL1 cells. Format: cell-based. The essentials:
as §1

Series [11] is described as follows: Cytotoxicity against mouse parental Ba/F3 cells assessed as luciferase expression up to 1 uM after 2 to 3 days. To be noted: baf3. In kind it is cell-based. The essentials:
as §4

In series [12] the test system is SU-DHL-1. The series is described as follows: Antiproliferative activity against human SUDHL1 cells assessed as luciferase expression after 72 hrs. In kind it is functional, cell-based. The settings on record: SU-DHL-1, 72 h. The essentials: (§5)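 Luciferase-expressing Karpas-299 or SU-DHL-1 cells, 25,000 per well, exposed to serial dilutions or DMSO for 72 h. Bright-Glo luminescence normalized to DMSO wells as percent survival. IC50 from curve fit.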

Series [13] concerns the target Signal transducer and activator of transcription 3 (Homo sapiens) (UniProt P40763). Kind of series: Inhibition of STAT3 phosphorylation in human SUDHL1 cells. In kind it is cell-based. The essentials:
as §1

Series [14] deals with KARPAS-299. The series is described as follows: Antiproliferative activity against human Karpas299 cells assessed as luciferase expression after 72 hrs. In kind it is functional, cell-based. The settings on record: KARPAS-299, 72 h. The essentials:
as §5

Series [15] can be described thus: Induction of apoptosis in mouse Ba/F3 NPM-ALK cells at 50 nM after 48 hrs by annexin V assay. Format: functional. The essentials:
as §2

Sequence of Signal transducer and activator of transcription 3 (Homo sapiens) (P40763 whole entry): as the sequence (P42227 whole entry) above, with D760E counted along it
Sequence of Nucleophosmin (Mus musculus) (Q61937 whole entry): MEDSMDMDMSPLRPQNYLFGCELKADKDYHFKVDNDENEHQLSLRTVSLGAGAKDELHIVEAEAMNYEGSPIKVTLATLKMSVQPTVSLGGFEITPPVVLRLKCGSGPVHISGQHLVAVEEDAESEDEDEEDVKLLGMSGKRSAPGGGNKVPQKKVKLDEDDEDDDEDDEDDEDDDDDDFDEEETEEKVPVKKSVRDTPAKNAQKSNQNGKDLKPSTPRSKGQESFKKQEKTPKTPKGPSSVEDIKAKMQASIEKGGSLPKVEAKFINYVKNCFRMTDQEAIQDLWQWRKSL

What is called Cmax is the peak of the concentration-time curve. The term IC50 denotes the point on the concentration scale where inhibition reaches its midpoint. The term bioavailability denotes dose-corrected exposure relative to a reference, in per cent. Turning to `COc1cc(N2CCC(N3CCN(C)CC3)CC2)ccc1Nc1ncc(Cl)c(Nc2ccccc2S(=O)(=O)C(C)C)n1` [TAE-684], the Activity entry in [1] was “Dose-dependent effect”; in the series on SU-DHL-1 [2] it was 70%; with Mus musculus, 80%; in [4], “tde”; with KARPAS-299 [7] it was 72%; with KARPAS-299 [9] it was 20%. Further, the Activity result was “Dose-dependent effect” in [10], “Not Active” in series [11], “Dose-dependent effect” in series [13] and 85% in [15]. In series [3], this molecule had a maximum concentration (Cmax) of 800 nM. Besides, the outcome in the series with BaF3 was inactive. Moreover, the IC50 in series [5] came out at 3 nM; in the series on SU-DHL-1 [12] it was 2 nM; in the series with KARPAS-299 [14], 3 nM. Moreover, in the series on KARPAS-299 [6], the outcome was Active. The molecule also showed a bioavailability in series [8] of 60%.
